Molecules are shown by their SMILES.

This series in a line: Toxicity liver stage against HepG2, at 10uM. The series is classed as cell-based. Set-up: test concentration 10 uM, cell line HepG2-A16-CD81EGFP. The note with it: human, HepG2-A16-CD81EGFP cells; read-out: INHIBITION
In short, it runs like this: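 Uninfected HepG2-A16-CD81EGFP cells, 3 × 10^3 per well, 1536-well, plated on prespotted compound at 10 μM final, parasite-free screening media added to match infected plates; puromycin 10 μM positive, DMSO 0.5% negative; run in parallel with 48 h PbLuc assay at 37 °C, 5% CO2; viability by CellTiter-Glo luminescence, normalized to controls.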
For the compound `COCCN1CC2(CCC1=O)CCN(Cc1nnc(C)o1)CC2`, the cytotoxicity at 10 µM was -5.81%.

`Cc1[nH]ncc1C(=O)N1CCCN(Cc2nccn2C(C)C)CC1`: the cytotoxicity at 10 µM was -6.33%.

Consider `CCN1CCCC(CNC(=O)C2(c3cccc(Cl)c3)CC2)C1` (stereo not drawn), for which the cytotoxicity at 10 µM was -2.77%.

As for `Cc1nc(CNC(=O)NCC2(C)CCCc3ccccc32)no1` (stereo not drawn), the cytotoxicity at 10 µM was -3.05%.

Consider `c1ccc(-c2noc(CN3CCC(c4ccn[nH]4)CC3)n2)cc1`, for which the cytotoxicity at 10 µM was -1.19%.

Turning to `Cc1ccc2cc(CN(C)Cc3ccccn3)c(=O)[nH]c2c1`, the cytotoxicity at 10 µM amounted to 3.08%.

Regarding `COCCc1noc(CNC2CCc3nc(C(C)C)nn3C2)n1` (stereo not drawn), the cytotoxicity at 10 µM came to 4.28%.

With `CC(C)C1SCC(=O)Nc2c1cnn2C(C)C` (stereo not drawn), the cytotoxicity at 10 µM came out at 4%.

Consider `COCCC(=O)N1C[C@H](C(C)C)[C@@H](N(C)C)C1`, for which the cytotoxicity at 10 µM was 5.75%.

With `CC(C)Cc1nc(CS(=O)(=O)c2ccccc2)no1`, the cytotoxicity at 10 µM turned out to be 9.52%.

For `Cc1ccc(CN2CCOCC2)cc1NC(=O)c1ccsc1`, the cytotoxicity at 10 µM was determined as 3.22%.

For `O=C(C1CCC1)N1CCC2(CCCN2CC2CC2)CC1`, the cytotoxicity at 10 µM was -2.45%.

Consider `CN1CCN(Cc2cn3c(n2)CN(C2CCOCC2)CC3)CC1`, for which the cytotoxicity at 10 µM stood at 3.91%.

`COCCC1CCCCN1Cc1nc(C2CC2)no1` (stereo not drawn): the cytotoxicity at 10 µM was found to be 8.53%.

`CC(C)C[C@H](N)COc1cccc(F)c1Oc1ccc(Cl)cc1`: the cytotoxicity at 10 µM stood at 84.7%.

Turning to `O=C(C1CCOC1)N1CCC2(CCNCC2)C1` (stereo not drawn), the cytotoxicity at 10 µM came out at 7.62%.

With `CN(Cc1nnc2n1CCC2)C(=O)CCc1ccc2c(c1)OCO2`, the cytotoxicity at 10 µM is -14%.

For `COCCOCC(=O)Nc1ccc(F)cc1C`, the cytotoxicity at 10 µM stood at 12.8%.

Regarding `c1coc(CN2CCO[C@@]3(CCC[C@@H]3COCc3nccs3)C2)c1`, the cytotoxicity at 10 µM was -73.5%.

In the case of `COc1cccc(CN(C)C(C)c2nccs2)c1OCCn1ccnc1` (stereo not drawn), the cytotoxicity at 10 µM is -0.21%.

For `Cc1cc(NC(=O)Cn2cnc(-c3cccs3)cc2=O)sn1`, the cytotoxicity at 10 µM was 0.0962%.

With `CCSCc1cccc(NC(=O)N(C)Cc2ncnn2C)c1`, the cytotoxicity at 10 µM is -0.477%.

Consider `CC[C@@H]1N(CC2CC2)CCC[C@]12CCC(=O)N2`, for which the cytotoxicity at 10 µM came out at 15.4%.

Take `O=C(O)[C@H]1CCCN1CCOc1cccc(Cl)c1`: the cytotoxicity at 10 µM is 17%.

Regarding `O=C(Cc1cccs1)N1Cc2nc(COCC3CC3)oc2C1`, the cytotoxicity at 10 µM was determined as 2.55%.

For the compound `Cc1cc2ccccc2n1CCC(=O)NCCCc1nnc(N)s1`, the cytotoxicity at 10 µM was found to be 19.6%.

Regarding `COCCn1ccc2c(C(=O)NC(C)C)cccc21`, the cytotoxicity at 10 µM came to 3.46%.

As to `Nc1no[n+]([O-])c1C(=O)NCc1cccnc1`, the cytotoxicity at 10 µM was 5.93%.

On to `COc1ccc2c(c1)CC(C1CCOCC1)N(C(=O)c1ccn(C)n1)C2` (stereo not drawn), for which the cytotoxicity at 10 µM came to 1.78%.

Take `CCN1CC2(CCN(C(=O)c3nc4cc(C)ccn4c3F)CC2)CC1=O`: the cytotoxicity at 10 µM came out at 12.3%.

For the compound `OCC1(O)CCN(Cc2noc(-c3ccccc3)n2)CC1`, the cytotoxicity at 10 µM was -0.0739%.

Regarding `CN(C)C(=O)CN1C[C@H]2CC[C@@H](C1)N(Cc1c(Cl)cncc1Cl)C2`, the cytotoxicity at 10 µM worked out at 6.02%.

Take `CN(C)C(=O)Cn1cc(C(=O)NCCc2cccc(Cl)c2Cl)nn1`: the cytotoxicity at 10 µM is -1.42%.

For the compound `Cc1cc(N2CCC(CO)(CC3CCCCO3)CC2)nc2ccccc12` (stereo not drawn), the cytotoxicity at 10 µM was 5.51%.

Take `Cc1oc(CNC(=O)Cc2ccccc2Cl)cc1C(=O)O`: the cytotoxicity at 10 µM turned out to be 0.723%.

Consider `OC1CCCN(Cc2ccnc(-c3cccnc3)n2)C1` (stereo not drawn), for which the cytotoxicity at 10 µM is 14%.

Take `Cc1ccc(CNC(=O)NC2CCCc3c2cnn3CCO)cn1` (stereo not drawn): the cytotoxicity at 10 µM is -11.8%.

As to `CC(C(=O)NCCCN1CCN(c2ccccc2)CC1)n1cncn1` (stereo not drawn), the cytotoxicity at 10 µM was -5.93%.

`O=C(O)c1ccc(CCNC(=O)C2(c3ccccc3)CC2)cc1`: the cytotoxicity at 10 µM worked out at 8.29%.

Take `Cc1cc(I)cnc1NC(=O)C(C)(C)C`: the cytotoxicity at 10 µM turned out to be 4.44%.

On to `Nc1ncccc1CN1CCCn2nc(CCC(=O)NC3CC3)cc2C1`, for which the cytotoxicity at 10 µM was determined as 1.45%.

Consider `CC(O)CN1CCc2onc(C(c3ccccc3)c3ccccc3)c2C1` (stereo not drawn), for which the cytotoxicity at 10 µM is -1.49%.

On to `Cc1nccn1CCCC(=O)Nc1nc(C(C)C)nn1C`, for which the cytotoxicity at 10 µM was -1.37%.

Regarding `COc1ccccc1CCNC(=O)CNCC1CN(C)CCO1` (stereo not drawn), the cytotoxicity at 10 µM is 1.49%.

Consider `Cc1nnc2n1CCN(C(=O)C(OC1CCCC1)c1ccccc1)C2` (stereo not drawn), for which the cytotoxicity at 10 µM amounted to 5.87%.

As for `Cn1c2c(c(=O)n1C)CN(C(=O)c1ccsc1)CCC2`, the cytotoxicity at 10 µM is 5.04%.

On to `Cc1ccc(C(O)CN2CCN(Cc3nccn3C)CC2)cc1C` (stereo not drawn), for which the cytotoxicity at 10 µM was -37%.

As for `CS(=O)(=O)Cc1noc(CN2CCN(c3ccccc3Cl)CC2)n1`, the cytotoxicity at 10 µM turned out to be 5.09%.

In the case of `Cc1nccnc1N1C[C@H]2CN(C3CCOCC3)C[C@@]2(C(=O)O)C1`, the cytotoxicity at 10 µM is -6.93%.

`CC(C)C(=O)N1CCCC12CCN(C(=O)c1ccno1)C2` (stereo not drawn): the cytotoxicity at 10 µM came out at 7.49%.

With `CNc1cc(C)nc(N2Cc3cnn(Cc4ccc(F)cc4)c3C2)n1`, the cytotoxicity at 10 µM was 4.03%.

For `O=C(c1cc(-c2ccc(O)cc2)n[nH]1)N1CCCC1c1cccnc1` (stereo not drawn), the cytotoxicity at 10 µM was -4.09%.

As to `Cc1c(CC(=O)N2CCN(CC(F)(F)F)CC2)nnn1-c1ccccc1`, the cytotoxicity at 10 µM is -14.8%.

As for `CCn1cnnc1C1CCN(C(=O)c2ccccc2OC)CC1`, the cytotoxicity at 10 µM is -8.62%.

In the case of `c1cnc(-c2nn3c(CN4CCOCC4)nnc3s2)cn1`, the cytotoxicity at 10 µM worked out at 7.74%.

For the compound `O=C(c1nnn(-c2ccccc2Cl)c1-c1ccccn1)N1CCSCC1`, the cytotoxicity at 10 µM stood at 4.92%.

Take `O[C@H]1Cc2ccccc2[C@H]1n1ccnc1-c1cc2n(n1)CCNC2`: the cytotoxicity at 10 µM came out at 1.58%.

For `O=C(CCN1CCOCC1)Nc1cccc(CNCc2cccs2)c1`, the cytotoxicity at 10 µM is 5.04%.

Turning to `CN1CCN(c2ccccc2NC(=O)NCC[S+](C)[O-])CC1` (stereo not drawn), the cytotoxicity at 10 µM is -2.41%.

As to `CN(C)S(=O)(=O)N1C[C@H]2CC[C@@H](C1)N(Cc1cccc(C#N)c1)C2`, the cytotoxicity at 10 µM came out at 3.62%.

For `CC(=O)N1CCCN(C(=O)c2oc(Br)cc2C)CC1`, the cytotoxicity at 10 µM is -13.6%.

For the compound `CC(C)C(=O)N1CCC2(COCc3cnc(-c4cccnc4)nc32)C1` (stereo not drawn), the cytotoxicity at 10 µM was -102%.

With `Cc1ccc(-n2ccc3nc(N4CCCC4)ncc3c2=O)cc1C`, the cytotoxicity at 10 µM was 7.51%.

As for `Cc1cc(S(=O)(=O)N2CCCc3cc(Cl)ccc32)sc1C(=O)O`, the cytotoxicity at 10 µM was -16%.

As to `CS(=O)(=O)c1ccc(C(=O)NCc2nc3cc(F)ccc3[nH]2)cc1`, the cytotoxicity at 10 µM was -3.34%.

With `CC(=O)N1CCC(c2nn(C)c(=O)n2-c2ccccc2)CC1`, the cytotoxicity at 10 µM is -2.05%.

For `CC(=O)N1CCCN(C(=O)c2cnc(OC(C)C)c(Cl)c2)CC1`, the cytotoxicity at 10 µM came out at 6.02%.

Take `COc1ccc(CC(=O)N2CC[C@@H](OC)[C@@H]2Cc2cccnc2)cc1`: the cytotoxicity at 10 µM amounted to 8.48%.

On to `Cc1ccc(O)c(C(=O)N2CCC(CNC(=O)OC(C)(C)C)C2)c1` (stereo not drawn), for which the cytotoxicity at 10 µM was 16.4%.

Take `COCCOc1ncccc1CNC(=O)N1CCCCCC1`: the cytotoxicity at 10 µM was -36%.

Regarding `Cn1ccnc1C(O)c1ccccc1N1CCN(CC2CCCC2)CC1` (stereo not drawn), the cytotoxicity at 10 µM was determined as 0.135%.

For the compound `CN(C)C(=O)C1CCCN1CCCNC(=O)c1cccc2[nH]ncc12` (stereo not drawn), the cytotoxicity at 10 µM is -1.07%.

On to `CC(C)c1nnsc1CNC(=O)C1CCCN(C(=O)N(C)C)C1` (stereo not drawn), for which the cytotoxicity at 10 µM was -7.73%.

For the compound `Cc1cc2c(=O)n3c(nc2s1)CCN(C(=O)c1sc(C)nc1C)CC3`, the cytotoxicity at 10 µM is -0.579%.

For `CS(=O)(=O)N1CCCC(Cc2cncc(Br)c2)CC1` (stereo not drawn), the cytotoxicity at 10 µM is 2.16%.

For the compound `CCCc1cc(C(=O)N[C@@H]2CCC[C@@H](N3CCCC3)[C@@H]2O)no1`, the cytotoxicity at 10 µM was -2.48%.

Take `CCC1CCCN(C(=O)Cc2csc(-c3ncccn3)n2)C1` (stereo not drawn): the cytotoxicity at 10 µM is -5.15%.

On to `Cc1cc(C)cc(CN2CCN(Cc3cc(C#N)n(C)c3)CC2=O)c1`, for which the cytotoxicity at 10 µM was 6.24%.

`CN1CCN(CC(CC(=O)Nc2ccc(Cl)cc2)C(=O)O)CC1` (stereo not drawn): the cytotoxicity at 10 µM is 2.83%.

With `Cc1cccc(NCc2ncc(C(C)(C)C)o2)c1`, the cytotoxicity at 10 µM was 24.3%.

Take `Brc1cccnc1OC1CCNCC1`: the cytotoxicity at 10 µM is -10.3%.

For the compound `OC1COCCN(Cc2cc(-c3ccccc3OC(F)(F)F)no2)C1` (stereo not drawn), the cytotoxicity at 10 µM was -12.7%.

As to `N#CC(Sc1nnnn1C1CCOCC1)C1CCCCC1` (stereo not drawn), the cytotoxicity at 10 µM stood at 21.7%.

On to `O=C(CCS(=O)(=O)C1CCCC1)NCCc1cccnc1`, for which the cytotoxicity at 10 µM stood at 6.86%.

As for `Cc1nc(CN2CCCN(CC(=O)N(C)CCC#N)CC2)no1`, the cytotoxicity at 10 µM is 6.28%.

Take `N#Cc1cccc(CN2C[C@@H](NC(=O)C3CC3)[C@H]3OCCC[C@H]32)c1`: the cytotoxicity at 10 µM was found to be 6.44%.

With `O=C(c1cnccn1)N1C[C@@H](c2ccccc2)[C@@]2(CCNC2=O)C1`, the cytotoxicity at 10 µM is -1.59%.

In the case of `Cc1ccc(F)c(C(=O)NC2CCC(N3C(=O)CCC3=O)CC2)c1` (stereo not drawn), the cytotoxicity at 10 µM was -6%.

Consider `CCOCC(=O)N1CCCn2c(CN3CCOCC3)nnc2C1`, for which the cytotoxicity at 10 µM is -132%.

With `Cc1cc(I)c2c(c1)C(=O)C(CN1CCCC1)(CN1CCCC1)CO2`, the cytotoxicity at 10 µM is -6.86%.

Regarding `O=C1C(NCc2ccccc2O)CCN1Cc1ccccc1` (stereo not drawn), the cytotoxicity at 10 µM is -9.11%.

As for `CCOc1ccc(C#N)cc1NCc1cc(C)on1`, the cytotoxicity at 10 µM was -60.8%.

Regarding `O=C(C1CCCN1Cc1nc(-c2ccco2)no1)N1CCSCC1` (stereo not drawn), the cytotoxicity at 10 µM is -5.8%.

With `COc1cc(N2C[C@@H]3COC[C@]3(C(=O)NCc3ccccn3)C2)ncn1`, the cytotoxicity at 10 µM turned out to be 7.55%.

Turning to `Cc1nccn1C1CCCN(C(=O)c2ccc3cc[nH]c3c2)C1` (stereo not drawn), the cytotoxicity at 10 µM is -9.69%.

As to `O=C(NCCN1CCCCC1)c1scnc1Cl`, the cytotoxicity at 10 µM was -7.69%.

As for `CC(=O)N1CC[C@@H]2CN(Cc3cccc(Cl)c3)S(=O)(=O)[C@@H]2CC1`, the cytotoxicity at 10 µM was -10.8%.

With `O=c1ccc(-c2cccs2)nn1CN1CCN(C2CCS(=O)(=O)C2)CC1` (stereo not drawn), the cytotoxicity at 10 µM is 9.99%.

Source of the values: ChEMBL document CHEMBL4513216, “Probing the Open Global Health Chemical Diversity Library for Multistage-Active Starting Points for Next-Generation Antimalarials” (ACS Infect Dis, 2020).
